Data published in ChEMBL document CHEMBL3045605, “Synthesis and anticancer evaluation of novel 3,5-diaryl-thiazolo[4,5-d]pyrimidin-2-one derivatives” (2013).

What was measured:
Type in all cases: functional
[1] = tested on: SR; experiment: Anticancer activity against Homo sapiens (human) SR cells assessed as cell growth at 10 uM by SRB assay; settings: read-out: Activity
Summary of the method: (§1)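 NCI 60-cell human tumour panel (leukemia, melanoma, lung, colon, CNS, breast, ovarian, prostate, renal lines) given a single 10−5 M dose. Growth is expressed as percent growth of treated cells relative to untreated controls, with cell growth/viability estimated by sulforhodamine B protein staining.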

[2] = tested on: CAKI-1; experiment: Anticancer activity against Homo sapiens (human) CAKI-1 cells assessed as cell growth at 10 uM by SRB assay; settings: read-out: Activity
Summary of the method: (§2)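 NCI 60-cell human tumour panel (nine cancer types) screened at one concentration, 10−5 M. Cell growth estimated by sulforhodamine B protein staining and reported as percent growth of treated cells relative to untreated controls.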

[3] = tested on: K562; experiment: Anticancer activity against Homo sapiens (human) K562 cells assessed as cell growth at 10 uM by SRB assay; settings: read-out: Activity; summary of the method: as §2
[4] = tested on: HCT-116; experiment: Anticancer activity against Homo sapiens (human) HCT116 cells assessed as cell growth at 10 uM by SRB assay; settings: read-out: Activity; summary of the method: as §2
[5] = tested on: SW-620; experiment: Anticancer activity against Homo sapiens (human) SW620 cells assessed as cell growth at 10 uM by SRB assay; settings: read-out: Activity; summary of the method: as §1
[6] = tested on: LOX IMVI; experiment: Anticancer activity against Homo sapiens (human) LOXIMVI cells assessed as cell growth at 10 uM by SRB assay; settings: read-out: Activity; summary of the method: as §2
[7] = tested on: CCRF-CEM; experiment: Anticancer activity against Homo sapiens (human) CCRF-CEM cells assessed as cell growth at 10 uM by SRB assay; settings: read-out: Activity; summary of the method: as §2
[8] = tested on: NCI-H522; experiment: Anticancer activity against Homo sapiens (human) NCI-H522 cells assessed as cell growth at 10 uM by SRB assay; settings: read-out: Activity
Summary of the method: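 Single-dose screen in the NCI 60-human-tumour-cell-line panel (nine cancer types) at 10−5 M. Cell growth was estimated by sulforhodamine B protein staining and reported as percent growth of treated cells relative to untreated controls.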

[9] = tested on: RXF 393; experiment: Anticancer activity against Homo sapiens (human) RXF393 cells by SRB assay
Summary of the method: (§3)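 Five-dose NCI 60-cell-line panel testing at tenfold dilutions from 10−4 to 10−8 M, with growth read by sulforhodamine B protein staining. For each cell line: GI50 is the molar concentration giving half growth inhibition; TGI is total growth inhibition (cytostatic); LC50 is the molar concentration killing 50% of the initial cells (cytotoxic).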

[10] = Anticancer activity against Homo sapiens (human) NCI-322M cells by SRB assay; summary of the method: as §3
[11] = tested on: SK-MEL-28; experiment: Anticancer activity against Homo sapiens (human) SK-MEL-28 cells by SRB assay; summary of the method: as §3
[12] = tested on: UO-31; experiment: Anticancer activity against Homo sapiens (human) UO31 cells by SRB assay
Summary of the method: (§4)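 NCI five-dose follow-up on the 60-line human tumour panel at tenfold dilutions from 10−4 to 10−8 M, with growth read by sulforhodamine B protein assay against untreated controls. For each cell line, GI50 (half growth inhibition), TGI (total growth inhibition) and LC50 (50% death of initial cells) are calculated as molar concentrations.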

[13] = tested on: T47D; experiment: Anticancer activity against Homo sapiens (human) T47D cells by SRB assay; summary of the method: as §4
[14] = tested on: M14; experiment: Anticancer activity against Homo sapiens (human) M14 cells by SRB assay
Summary of the method: (§5)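 NCI 60-line panel, five tenfold dilutions from 10−4 to 10−8 M, growth read by sulforhodamine B staining against untreated controls. From the dose–response per line: GI50 (molar concentration giving half growth inhibition), TGI (molar concentration giving total growth inhibition, cytostatic) and LC50 (molar concentration killing 50% of initial cells, cytotoxic).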

[15] = tested on: OVCAR-3; experiment: Anticancer activity against Homo sapiens (human) OVCAR3 cells by SRB assay; summary of the method: as §3
[16] = tested on: CCRF-CEM; experiment: Anticancer activity against Homo sapiens (human) CCRF-CEM cells by SRB assay; summary of the method: as §5
[17] = tested on: SK-MEL-5; experiment: Anticancer activity against Homo sapiens (human) SK-MEL-5 cells by SRB assay; summary of the method: as §3
[18] = tested on: BT-549; experiment: Anticancer activity against Homo sapiens (human) BT549 cells by SRB assay; summary of the method: as §5
[19] = tested on: HCT-15; experiment: Anticancer activity against Homo sapiens (human) HCT15 cells by SRB assay; summary of the method: as §5
[20] = tested on: A549; experiment: Anticancer activity against Homo sapiens (human) A549/ATCC cells by SRB assay; summary of the method: as §5
[21] = tested on: CAKI-1; experiment: Anticancer activity against Homo sapiens (human) CAKI-1 cells by SRB assay; summary of the method: as §5
[22] = tested on: U-251; experiment: Anticancer activity against Homo sapiens (human) U251 cells by SRB assay; summary of the method: as §4
[23] = tested on: IGROV-1; experiment: Anticancer activity against Homo sapiens (human) IGROV1 cells by SRB assay; summary of the method: as §5
[24] = tested on: Hs-578T; experiment: Anticancer activity against Homo sapiens (human) Hs 578T cells by SRB assay; summary of the method: as §5
[25] = tested on: SK-MEL-2; experiment: Anticancer activity against Homo sapiens (human) SK-MEL-2 cells by SRB assay; summary of the method: as §3
[26] = tested on: NCI-H460; experiment: Anticancer activity against Homo sapiens (human) NCI-H460 cells by SRB assay; summary of the method: as §3
[27] = tested on: COLO 205; experiment: Anticancer activity against Homo sapiens (human) COLO205 cells by SRB assay; summary of the method: as §5
[28] = tested on: HT-29; experiment: Anticancer activity against Homo sapiens (human) HT-29 cells by SRB assay; summary of the method: as §5
[29] = tested on: SF-268; experiment: Anticancer activity against Homo sapiens (human) SF268 cells by SRB assay; summary of the method: as §3
[30] = tested on: 786-0; experiment: Anticancer activity against Homo sapiens (human) 786-0 cells by SRB assay; summary of the method: as §5
[31] = tested on: PC-3; experiment: Anticancer activity against Homo sapiens (human) PC3 cells by SRB assay; summary of the method: as §3
[32] = tested on: SNB-19; experiment: Anticancer activity against Homo sapiens (human) SNB19 cells by SRB assay; summary of the method: as §3
[33] = tested on: SW-620; experiment: Anticancer activity against Homo sapiens (human) SW620 cells by SRB assay; summary of the method: as §4
[34] = tested on: OVCAR-5; experiment: Anticancer activity against Homo sapiens (human) OVCAR5 cells by SRB assay; summary of the method: as §3
[35] = tested on: NCI-H522; experiment: Anticancer activity against Homo sapiens (human) NCI-H522 cells by SRB assay; summary of the method: as §3
[36] = tested on: DU-145; experiment: Anticancer activity against Homo sapiens (human) DU145 cells by SRB assay; summary of the method: as §5
[37] = tested on: SF-539; experiment: Anticancer activity against Homo sapiens (human) SF539 cells by SRB assay; summary of the method: as §3
[38] = tested on: K562; experiment: Anticancer activity against Homo sapiens (human) K562 cells by SRB assay; summary of the method: as §5
[39] = tested on: Malme-3M; experiment: Anticancer activity against Homo sapiens (human) MALME-3M cells by SRB assay; summary of the method: as §5
[40] = tested on: NCI-H23; experiment: Anticancer activity against Homo sapiens (human) NCI-H23 cells by SRB assay; summary of the method: as §3
[41] = tested on: SK-OV-3; experiment: Anticancer activity against Homo sapiens (human) SKOV3 cells by SRB assay; summary of the method: as §3
[42] = tested on: UACC-257; experiment: Anticancer activity against Homo sapiens (human) UACC257 cells by SRB assay; summary of the method: as §4
[43] = tested on: KM12; experiment: Anticancer activity against Homo sapiens (human) KM12 cells by SRB assay; summary of the method: as §5
[44] = tested on: HOP-92; experiment: Anticancer activity against Homo sapiens (human) HOP92 cells by SRB assay; summary of the method: as §5
[45] = tested on: MDA-MB-435; experiment: Anticancer activity against Homo sapiens (human) MDA-MB-435 cells by SRB assay; summary of the method: as §3
[46] = tested on: SN12C; experiment: Anticancer activity against Homo sapiens (human) SN12C cells by SRB assay; summary of the method: as §3
[47] = tested on: TK-10; experiment: Anticancer activity against Homo sapiens (human) TK10 cells by SRB assay; summary of the method: as §4
[48] = tested on: MCF7; experiment: Anticancer activity against Homo sapiens (human) MCF7 cells by SRB assay; summary of the method: as §5
[49] = tested on: SF-295; experiment: Anticancer activity against Homo sapiens (human) SF295 cells by SRB assay; summary of the method: as §3
[50] = tested on: OVCAR-8; experiment: Anticancer activity against Homo sapiens (human) OVCAR8 cells by SRB assay; summary of the method: as §3
[51] = tested on: OVCAR-4; experiment: Anticancer activity against Homo sapiens (human) OVCAR4 cells by SRB assay; summary of the method: as §3
[52] = tested on: UACC-62; experiment: Anticancer activity against Homo sapiens (human) UACC62 cells by SRB assay; summary of the method: as §4
[53] = tested on: SR; experiment: Anticancer activity against Homo sapiens (human) SR cells by SRB assay; summary of the method: as §4
[54] = tested on: A498; experiment: Anticancer activity against Homo sapiens (human) A498 cells by SRB assay; summary of the method: as §5
[55] = tested on: EKVX; experiment: Anticancer activity against Homo sapiens (human) EKVX cells by SRB assay; summary of the method: as §5
[56] = tested on: NCI/ADR-RES; experiment: Anticancer activity against Homo sapiens (human) NCI/ADR-RES cells by SRB assay; summary of the method: as §3
[57] = tested on: ACHN; experiment: Anticancer activity against Homo sapiens (human) ACHN cells by SRB assay; summary of the method: as §5
[58] = tested on: HOP-62; experiment: Anticancer activity against Homo sapiens (human) HOP62 cells by SRB assay; summary of the method: as §5
[59] = tested on: SNB-75; experiment: Anticancer activity against Homo sapiens (human) SNB75 cells by SRB assay; summary of the method: as §3
[60] = Anticancer activity against Homo sapiens (human) RPMI8266 cells by SRB assay; summary of the method: as §3
[61] = tested on: HCT-116; experiment: Anticancer activity against Homo sapiens (human) HCT116 cells by SRB assay; summary of the method: as §5

## O=c1sc2c(Cl)nc(-c3ccc(F)cc3)nc2n1-c1ccccc1
[1]
  growth at 10 µM: 28.6%
[2]
  growth at 10 µM: 41.8%
[3]
  growth at 10 µM: 35.8%
[4]
  growth at 10 µM: 40.5%

## O=c1sc2c(Cl)nc(-c3ccc(Cl)cc3)nc2n1-c1ccccc1
[1]
  growth at 10 µM: 21.5%
[5]
  growth at 10 µM: 47.6%
[6]
  growth at 10 µM: 24.4%
[3]
  growth at 10 µM: 34.6%
[7]
  growth at 10 µM: 33.6%
[4]
  growth at 10 µM: 29.3%
[8]
  growth at 10 µM: 5.19%

## Nc1nc2[nH]cnc2c(=S)[nH]1 [THIOGUANINE]
[9]
  GI50: 501 nM
[10]
  GI50: 25100 nM
[11]
  GI50: 6310 nM
[12]
  GI50: 794 nM
[13]
  GI50: 10000 nM
[14]
  GI50: 631 nM
[15]
  GI50: 1580 nM
[16]
  GI50: 316 nM
[17]
  GI50: 2510 nM
[18]
  GI50: 1260 nM
[19]
  GI50: 2510 nM
[20]
  GI50: 5010 nM
[21]
  GI50: 316 nM
[22]
  GI50: 10000 nM
[23]
  GI50: 6310 nM
[24]
  GI50: 6310 nM
[25]
  GI50: 1580 nM
[26]
  GI50: 1000 nM
[27]
  GI50: 2510 nM
[28]
  GI50: 1260 nM
[29]
  GI50: 1260 nM
[30]
  GI50: 1580 nM
[31]
  GI50: 3160 nM
[32]
  GI50: 79400 nM
[33]
  GI50: 3980 nM
[34]
  GI50: 501 nM
[35]
  GI50: 2000 nM
[36]
  GI50: 501 nM
[37]
  GI50: 631 nM
[38]
  GI50: 100000 nM
[39]
  GI50: 3160 nM
[40]
  GI50: 3160 nM
[41]
  GI50: 501 nM
[42]
  GI50: 6310 nM
[43]
  GI50: 3160 nM
[44]
  GI50: 1580 nM
[45]
  GI50: 501 nM
[46]
  GI50: 7940 nM
[47]
  GI50: 501 nM
[48]
  GI50: 501 nM
[49]
  GI50: 1260 nM
[50]
  GI50: 398 nM
[51]
  GI50: 5010 nM
[52]
  GI50: 398 nM
[53]
  GI50: 631 nM
[54]
  GI50: 25100 nM
[55]
  GI50: 3980 nM
[56]
  GI50: 398 nM
[57]
  GI50: 3980 nM
[58]
  GI50: 794 nM
[59]
  GI50: 1000 nM
[60]
  GI50: 1260 nM
[61]
  GI50: 631 nM

## O=c1[nH]c(-c2ccccc2)nc2c1sc(=O)n2-c1ccccc1
[2]
  growth at 10 µM: 26.8%
